# Calls of active or inactive are those of the source. No cut-off for these calls is given here.
# Experiments:
# Escherichia coli = experiment: Antibacterial activity against Escherichia coli ATCC 25922 up to 30 uM after 24 hrs by spectrophotometric method; format: functional, organism-based
# In short: (§1)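 Bacteria grown on tryptic soy agar at 37 °C for 24 h. One colony moved to tryptic soy broth and adjusted to 10^4−10^5 CFU/mL. Compound in DMSO, diluted with water to a 600 μM stock in 20% DMSO, then added to broth at a final 30 μM in 1% DMSO. Incubated 37 °C for 24 h, OD600 read. Rifampicin positive control. IC50 taken as 50% growth inhibition.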
# SW-620 = experiment: Growth inhibition of human SW620 cells up to 30 uM after 48 hrs by MTT assay; format: functional, cell-based
# In short: (§2)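 Adherent cells grown with 10% FBS, 2 mM L-glutamine and penicillin/streptomycin at 37 °C, 5% CO2. Seeded at 3000 cells/well and attached for 18 h. Compound added at a final 30 μM in 1% DMSO for 48 h. MTT then added (final 0.5 mg/mL) for 4 h, formazan dissolved in DMSO, absorbance read at 580 nm. Negative control 1% DMSO, doxorubicin positive control. Run in duplicate. IC50 versus negative control.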
# Staphylococcus aureus = experiment: Antibacterial activity against Staphylococcus aureus ATCC 25923 up to 30 uM after 24 hrs by spectrophotometric method; format: functional, organism-based; in short: as §1
# NCI-H460 = experiment: Growth inhibition of human NCI-H460 cells up to 30 uM after 48 hrs by MTT assay; format: functional, cell-based; in short: as §2
# Bacillus spizizenii = experiment: Antibacterial activity against Bacillus subtilis ATCC 6633 up to 30 uM after 24 hrs by spectrophotometric method; format: functional, organism-based; in short: as §1
# [1] = Inhibition of DNA polymerase (unknown origin); parameters: species or system Homo sapiens
# MCF7 = experiment: Growth inhibition of human MCF7 cells; format: functional; conditions: read-out: LD50 (the source's name)
# HeLa = experiment: Growth inhibition of human HeLa cells; format: functional; conditions: read-out: LD50 (the source's name)
Structure (SMILES),Activity (Escherichia coli),growth inhibition (GI) (SW-620),Activity (Staphylococcus aureus),growth inhibition (GI) (NCI-H460),Activity (Bacillus spizizenii),IC50 [1] [µM],CC50 (MCF7) [µM],CC50 (HeLa) [µM]
CC(C)[C@H]1CC[C@@](O)(COC(=O)/C(=C/[C@@H]2[C@@H](C(C)C)CC[C@@]3(O)COC(=O)[C@@H]23)CO)[C@H]2C(=O)OCC(C(=O)O)=C[C@H]12,inactive,inactive,inactive,inactive,inactive,,,
CC(C)[C@H]1CC[C@@]2(OC(=O)/C(=C/[C@H]3C4=C(CC[C@@H]3C(C)C)COC4=O)CO)COC(=O)[C@H]2[C@@H]1/C=C(\CO)C(=O)O,inactive,inactive,inactive,inactive,inactive,,,
CC(C)[C@H]1CC[C@@](O)(COC(=O)/C(=C/[C@H]2C=C(CO)CC[C@@H]2C(C)C)CO)[C@H]2C(=O)OCC(C(=O)O)=C[C@H]12,inactive,inactive,inactive,inactive,inactive,,,
CC(C)[C@H]1CCC(CO)=C[C@@H]1/C=C(\CO)C(=O)O,inactive,inactive,inactive,inactive,inactive,,,
CC(C)[C@H]1CC[C@@](O)(COC(=O)C2=C[C@H]3[C@@H](OC2)[C@H](CO)CC[C@@H]3C(C)C)[C@H]2C(=O)OCC(C(=O)O)=C[C@H]12,inactive,inactive,inactive,inactive,inactive,,,
CC(C)C1CCC(O)(COC(=O)C2=CC3C(C(C)C)CCC4(CO4)C3C(=O)OC2)C2C(=O)OCC(C(=O)O)=CC12 (stereo not drawn),,,,,,30.8,31.6,33
CC(C)[C@H]1CC[C@@](O)(COC(=O)/C(=C/[C@H]2C3=C(CC[C@@H]2C(C)C)COC3=O)CO)[C@H]2C(=O)OCC(C(=O)O)=C[C@H]12,inactive,inactive,inactive,inactive,inactive,,,
CC(=O)OCC1=C[C@H](/C=C(\CO)C(=O)O)[C@@H](C(C)C)CC1,inactive,inactive,inactive,inactive,inactive,,,
CC(=O)OC/C(=C\[C@H]1C=C(CO)CC[C@@H]1C(C)C)C(=O)O,inactive,inactive,inactive,inactive,inactive,,,
CC(C)[C@H]1CC[C@@](O)(COC(=O)/C(=C/[C@H]2C3=C(CC[C@@H]2C(C)C)COC3=O)CO)[C@@H](C(=O)O)[C@@H]1/C=C(\CO)C(=O)O,inactive,inactive,inactive,inactive,inactive,,,
CC(C)[C@H]1CC[C@@]2(OC(=O)/C(=C/[C@H]3C=C(CO)CC[C@@H]3C(C)C)CO)COC(=O)[C@H]2[C@@H]1/C=C(\CO)C(=O)O,inactive,inactive,inactive,inactive,inactive,,,

# Reference: ChEMBL document CHEMBL4371093, “Divirensols: Sesquiterpene Dimers from the Australian Termite Nest-Derived Fungus Trichoderma virens CMB-TN16” (J Nat Prod, 2019)
